Test results taken from ChEMBL document CHEMBL1156912, “Subtlety of the structure-affinity and structure-efficacy relationships around a nonpeptide oxytocin receptor agonist” (J Med Chem, 2010).
The source made the active and inactive calls. No cut-off for these calls is given here.

How the values were obtained:
[1] = biological target: T1, Oxytocin receptor (Homo sapiens) (UniProt P30559); assay: Activity at human oxytocin receptor expressed in CHO cells assessed as inositol phosphate accumulation at 1 uM; format: functional, cell-based
T1 sequence (whole entry): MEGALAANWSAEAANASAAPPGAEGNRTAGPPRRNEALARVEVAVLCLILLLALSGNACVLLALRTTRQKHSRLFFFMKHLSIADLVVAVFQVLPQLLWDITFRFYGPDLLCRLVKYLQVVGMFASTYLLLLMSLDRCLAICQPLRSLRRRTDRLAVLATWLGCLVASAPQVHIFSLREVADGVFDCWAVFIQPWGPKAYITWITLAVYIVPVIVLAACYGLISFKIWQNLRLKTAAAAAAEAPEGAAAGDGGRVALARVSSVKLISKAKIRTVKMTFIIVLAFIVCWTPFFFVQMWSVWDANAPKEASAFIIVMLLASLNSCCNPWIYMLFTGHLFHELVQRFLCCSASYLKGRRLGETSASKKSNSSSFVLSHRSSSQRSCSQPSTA
Outline: (§1)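 Agonist mode on CHO cells stably expressing human OT receptor: 30 min at 37 °C with ligand, 10 fM–100 μM, ≤1% final DMSO. IP1 accumulation was read by IP-One HTRF, ΔF from the 665/620 ratio. K_act is the EC50 from the sigmoidal fit. Emax is % of the 1 μM OT maximal response. Single-concentration lines are % of OT maximum, n = 2. Mean of ≥3 experiments in triplicate.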

[2] = biological target: T2, Vasopressin V2 receptor (Homo sapiens, UniProt P30518); assay: Activity at human vasopressin V2 receptor expressed in CHO cells assessed as cAMP accumulation at 1 uM; format: functional, cell-based
T2 sequence (P30518 whole entry): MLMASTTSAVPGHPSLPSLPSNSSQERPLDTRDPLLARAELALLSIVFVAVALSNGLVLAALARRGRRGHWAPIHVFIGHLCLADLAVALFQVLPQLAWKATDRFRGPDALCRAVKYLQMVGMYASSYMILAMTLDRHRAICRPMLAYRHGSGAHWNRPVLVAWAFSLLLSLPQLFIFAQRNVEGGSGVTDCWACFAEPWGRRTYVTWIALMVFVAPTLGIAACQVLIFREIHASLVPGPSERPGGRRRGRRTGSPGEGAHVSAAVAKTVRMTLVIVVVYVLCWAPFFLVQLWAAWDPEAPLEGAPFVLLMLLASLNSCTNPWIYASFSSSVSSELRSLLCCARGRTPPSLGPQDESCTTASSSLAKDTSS
Outline: (§2)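 V2-R agonism in CHO cells at 1000 cells/well, stimulated 30 min at 37 °C in D-MEM containing 0.1 mM Ro-20-1724 and 1 mg/mL BSA. cAMP was read by cAMP dynamic 2 HTRF. K_act from the sigmoidal fit. Emax is % of the 0.1 μM AVP response. Single-concentration values are % of AVP maximum.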

[3] = biological target: T3, Vasopressin V1a receptor (Homo sapiens, UniProt P37288); assay: Activity at human vasopressin V1a receptor expressed in CHO cells by NFAT-luciferase gene reporter assay; format: cell-based
[4] = biological target: T4, Oxytocin receptor (Homo sapiens, UniProt P30559); assay: Activity at human oxytocin receptor expressed in CHO cells by NFAT-luciferase gene reporter assay; format: cell-based
T4 sequence (P30559 whole entry): T1 sequence (whole entry)

[5] = biological target: T2, Vasopressin V2 receptor; assay: Activity at human vasopressin V2 receptor expressed in CHO cells assessed as inhibition of agonist-induced cAMP accumulation; format: functional, cell-based
[6] = biological target: T2, Vasopressin V2 receptor; assay: Displacement of [3H]AVP from human vasopressin V2 receptor expressed in CHO cells; format: cell-based
Outline: (§3)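 Membranes came from CHO cells stably expressing the human receptor; OT-R and V1a-R cells were treated overnight with 5 mM butyrate. Membrane protein was 10–15 μg (OT, V1a) or 5 μg (V2), incubated 30 min at 30 °C in 50 mM Tris-HCl, 5 mM MgCl2, 1 mg/mL BSA, pH 7.4, with 1–2 nM [3H]AVP and competitor 0.1 pM–100 μM. Nonspecific binding: 10 μM AVP. Filtration, then Ki via Cheng–Prusoff. Mean ± SEM of ≥3 experiments in triplicate.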

[7] = biological target: T2, Vasopressin V2 receptor; assay: Activity at human vasopressin V2 receptor expressed in CHO cells by cAMP dynamic 2 assay
[8] = biological target: T1, Oxytocin receptor (Homo sapiens); assay: Activity at human oxytocin receptor expressed in CHO cells assessed as inhibition of agonist-induced inositol phosphate accumulation; format: functional, cell-based
[9] = biological target: T3, Vasopressin V1a receptor; assay: Activity at human vasopressin V1a receptor expressed in CHO cells assessed as inhibition of agonist-induced inositol phosphate accumulation; format: functional, cell-based
Outline: (§4)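 Human V1a receptor in stably transfected CHO cells, seeded at 80000 cells/well overnight. Cells were preincubated 10 min at 37 °C with ligand (10 fM–100 μM, ≤1% final DMSO), then challenged with 2 nM AVP for 30 min. IP1 was read by IP-One HTRF. K_inact was derived by Cheng–Prusoff-type correction using AVP K_act 1.20 nM. Fixed-concentration lines are % inhibition, n = 2.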
Target sequence in this assay (P37288 whole entry, looked up): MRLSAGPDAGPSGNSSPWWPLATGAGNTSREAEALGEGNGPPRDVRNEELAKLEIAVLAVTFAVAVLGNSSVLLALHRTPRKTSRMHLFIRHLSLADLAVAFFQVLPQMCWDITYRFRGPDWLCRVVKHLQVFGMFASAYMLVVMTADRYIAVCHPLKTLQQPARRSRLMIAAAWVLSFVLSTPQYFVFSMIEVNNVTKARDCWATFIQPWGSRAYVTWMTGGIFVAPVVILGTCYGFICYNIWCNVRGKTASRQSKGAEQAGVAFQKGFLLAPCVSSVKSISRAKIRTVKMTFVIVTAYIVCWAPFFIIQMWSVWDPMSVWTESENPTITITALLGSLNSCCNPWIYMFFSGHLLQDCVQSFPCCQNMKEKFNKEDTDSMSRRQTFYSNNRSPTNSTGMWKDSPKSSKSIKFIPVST

[10] = biological target: T3, Vasopressin V1a receptor; assay: Displacement of [3H]AVP from human vasopressin V1a receptor expressed in CHO cells; format: cell-based; outline: as §3
Target sequence in this assay (P37288 whole entry): as the sequence (P37288 whole entry, looked up) above

[11] = biological target: T4, Oxytocin receptor; assay: Displacement of [3H]AVP from human oxytocin receptor expressed in CHO cells; format: cell-based; outline: as §3
[12] = biological target: T3, Vasopressin V1a receptor; assay: Activity at human vasopressin V1a receptor expressed in CHO cells assessed as inositol phosphate accumulation at 1 uM; format: functional, cell-based
Outline: (§5)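 Human V1a-expressing CHO cells, 80000 cells/well, exposed to ligand for 30 min at 37 °C. IP1 was measured by HTRF IP-One. EC50 (K_act) from the dose–response curve. Emax is relative to the 1 μM AVP maximum. Weak responses are reported as % of AVP maximum at 1 μM ligand.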
Target sequence in this assay (P37288 whole entry, looked up): as above

[13] = biological target: T3, Vasopressin V1a receptor; assay: Activity at human vasopressin V1a receptor expressed in CHO cells assessed as inhibition of agonist-induced inositol phosphate accumulation at 1 uM; format: functional, cell-based; parameters: scale not given: the % may be the effect or the level left; outline: as §4
Target sequence in this assay (P37288 whole entry, looked up): as above

[14] = biological target: T1, Oxytocin receptor (Homo sapiens); assay: Activity at human oxytocin receptor expressed in CHO cells assessed as inositol phosphate accumulation up to 10 uM; format: functional, cell-based
Outline: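 CHO cells stably expressing human OT receptor, seeded 80000 cells/well overnight at 37 °C. Ligands 10 fM to 100 μM (≤1% DMSO) in IP-One stimulation buffer, 30 min at 37 °C with 5% CO₂. IP₁ read by HTRF at 665/620 nm. EC50 (K_act) from sigmoidal curves; Emax as % of 1 μM OT maximum. Triplicate wells, ≥3 experiments.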

[15] = biological target: T1, Oxytocin receptor (Homo sapiens); assay: Activity at human oxytocin receptor expressed in CHO cells assessed as inhibition of agonist-induced inositol phosphate accumulation at 10 uM; format: functional, cell-based; parameters: scale not given: the % may be the effect or the level left
[16] = biological target: T1, Oxytocin receptor (Homo sapiens); assay: Activity at human oxytocin receptor expressed in CHO cells assessed as inhibition of agonist-induced inositol phosphate accumulation at 1 uM; format: functional, cell-based; parameters: scale not given: the % may be the effect or the level left
[17] = biological target: T2, Vasopressin V2 receptor; assay: Activity at human vasopressin V2 receptor expressed in CHO cells assessed as inhibition of agonist-induced cAMP accumulation at 1 uM; format: functional, cell-based
[18] = biological target: T2, Vasopressin V2 receptor; assay: Activity at human vasopressin V2 receptor expressed in CHO cells assessed as cAMP accumulation; format: functional, cell-based; outline: as §2
[19] = biological target: T1, Oxytocin receptor (Homo sapiens); assay: Activity at human oxytocin receptor expressed in CHO cells assessed as inositol phosphate accumulation; format: functional, cell-based; outline: as §1
[20] = biological target: T2, Vasopressin V2 receptor; assay: Activity at human vasopressin V2 receptor expressed in CHO cells assessed as inhibition of agonist-induced cAMP accumulation at 10 uM; format: functional, cell-based; parameters: Activity: scale not given: the % may be the effect or the level left
[21] = biological target: T1, Oxytocin receptor (Homo sapiens); assay: Activity at human oxytocin receptor expressed in CHO cells assessed as inositol phosphate accumulation up to 100 uM; format: functional, cell-based; outline: as §1
[22] = biological target: T3, Vasopressin V1a receptor; assay: Activity at human vasopressin V1a receptor expressed in CHO cells assessed as inositol phosphate accumulation up to 100 uM; format: functional, cell-based; outline: as §5
Target sequence in this assay (P37288 whole entry, looked up): as above

[23] = biological target: T3, Vasopressin V1a receptor; assay: Activity at human vasopressin V1a receptor expressed in CHO cells assessed as inhibition of agonist-induced inositol phosphate accumulation at 10 uM; format: functional, cell-based; parameters: scale not given: the % may be the effect or the level left; outline: as §4
Target sequence in this assay (P37288 whole entry, looked up): as above

[24] = biological target: T2, Vasopressin V2 receptor; assay: Activity at human vasopressin V2 receptor expressed in CHO cells assessed as cAMP accumulation up to 100 uM; format: functional, cell-based; outline: as §2
[25] = biological target: T2, Vasopressin V2 receptor; assay: Activity at human vasopressin V2 receptor expressed in CHO cells assessed as inhibition of agonist-induced cAMP accumulation at 100 uM; format: functional, cell-based; parameters: scale not given: the % may be the effect or the level left
[26] = biological target: T2, Vasopressin V2 receptor; assay: Activity at human vasopressin V2 receptor expressed in CHO cells assessed as cAMP accumulation at 10 uM; format: functional, cell-based; outline: as §2
[27] = biological target: T3, Vasopressin V1a receptor; assay: Activity at human vasopressin V1a receptor expressed in CHO cells assessed as inhibition of agonist-induced inositol phosphate accumulation at 100 uM; format: functional, cell-based; parameters: scale not given: the % may be the effect or the level left; outline: as §4
Target sequence in this assay (P37288 whole entry, looked up): as above

[28] = biological target: T3, Vasopressin V1a receptor; assay: Activity at human vasopressin V1a receptor expressed in CHO cells assessed as inositol phosphate accumulation; format: functional, cell-based; outline: as §5

SMILES | Activity [2] | Kinact [5] | Ki ([6]; read-out: Ki) [nM] | Kinact [8] [nM] | Kinact [9] [nM] | Ki ([10]; read-out: Ki) [nM] | Ki ([11]; read-out: Ki) [nM] | Activity [12] | Activity [15] | Activity [16] | Emax [2] [%] | Activity [17] | Activity [13] | further results
O=C(Nc1ccc(C(=O)N2CCCCc3ccccc32)cc1)c1ccccc1-c1ccccc1 | inactive | 0.096 nM | 0.57 | 171 | 63 | 2.74 | 109 | inactive | – | – | – | – | – | Activity [1]: inactive; EC50 [3]: 14 nM; EC50 [4]: 63 nM; EC50 [7]: 7.6 nM
COc1cc(OC2CCN(C(C)=O)CC2)ccc1C(=O)N1CCC(N2C(=O)OCc3ccccc32)CC1 | inactive | inactive | – | – | – | – | – | inactive | – | – | – | – | 18% | Activity [1]: inactive; EC50 [3]: 3200 nM; EC50 [4]: 4.6 nM; Ki ([6]; cho): Not Active; EC50 [7]: 37000 nM; Ki ([10]; cho): Not Active; Ki ([11]; cho): Not Active
Cc1cc(C(=O)N2Cc3cnn(C)c3Nc3ccccc32)ccc1NC(=O)c1ccccc1-c1ccccc1 | inactive | 1.1 nM | 6.4 | 557 | 412 | 37 | 111 | inactive | – | – | – | – | – | Activity [14]: inactive
CC(=O)NCc1ccc(C(=O)N2Cc3cnn(C)c3Nc3ccccc32)cc1C | – | – | – | – | – | > 5000 | > 5000 | inactive | inactive | inactive | – | – | 27% | –
Cc1cc(C(=O)N2Cc3cnn(C)c3Nc3ccccc32)ccc1CNC(=O)N1CCCC1 | – | – | > 1000 | – | 187 | 167 | > 1000 | inactive | inactive | 37% | 20 | – | – | Kinact [17]: inactive
Cc1cc(C(=O)N2CCC(N3C(=O)OCc4ccccc43)CC2)ccc1CNC(=O)N1CCC[C@H]1C(=S)N1CCCN(C)CC1 | inactive | – | – | 383 | – | > 5000 | 245 | inactive | – | – | – | inactive | inactive | Activity [14]: inactive
Cc1cc(C(=O)N2Cc3cnn(C)c3Nc3ccccc32)ccc1CNC(=O)N(C)C | – | – | > 1000 | – | 134 | 170 | > 5000 | inactive | inactive | 30% | 16 | – | – | –
Cc1cc(C(=O)N2Cc3cnn(C)c3Nc3ccccc32)ccc1CNC(=O)N1CCC[C@H]1C(=S)N1CCCN(C)CC1 | – | – | > 1000 | – | 271 | 330 | 147 | – | – | 16% | 84 | inactive | – | Kact [19]: 0.667 µM; Emax [1]: 58%; Activity [28]: inactive; Activity [3]: inactive; Kact [18]: 599 nM

Continued, in another order:

Activity [2] | Kinact [5] | Ki ([6]; read-out: Ki) [nM] | Kinact [8] [nM] | Kinact [9] [nM] | Ki ([10]; read-out: Ki) [nM] | Ki ([11]; read-out: Ki) [nM] | Activity [12] | Activity [15] | Activity [16] | Emax [2] [%] | Activity [17] | SMILES | Activity [13] | further results
inactive | 253 nM | 913 | 14.8 | 32.5 | 18 | 27.8 | inactive | – | – | – | – | Cc1ccn(-c2ccc(C(=O)N3Cc4cnn(C)c4Nc4ccccc43)cc2C)n1 | – | –
– | – | 50 | 488 | – | 344 | 199 | inactive | – | – | 75 | inactive | Cc1ccn(-c2ccc(C(=O)N3Cc4cccn4Cc4ccccc43)c(Cl)c2)n1 | 33% | Activity [1]: inactive; EC50 [3]: 465 nM; EC50 [4]: 125 nM; EC50 [7]: 39.9 nM; Kact [18]: 9.5 nM
– | – | 3400 | – | 754 | > 1000 | 2500 | inactive | 11% | – | 9 | – | Cc1cc(C(=O)N2Cc3cccn3Cc3ccccc32)ccc1CNC(=O)N1CCC[C@H]1C(=S)N1CCCN(C)CC1 | – | Kact [19]: 110 µM; Emax [1]: 50.6%; Inhibition [20]: 43%; Activity [21]: inactive
– | – | 29 | 69 | 13 | 27 | 17 | inactive | – | – | 94 | inactive | Cc1ccn(-c2ccc(C(=O)N3Cc4cnn(C)c4Nc4ccccc43)c(Cl)c2)n1 | – | Activity [19]: inactive; Kact [18]: 8.4 nM
– | – | > 5000 | – | – | > 5000 | > 5000 | – | 17% | – | – | – | CN1CCCN(C(=S)[C@@H]2CCCN2C(=O)NCc2ccc(C(=O)N3Cc4cccn4Cc4ccccc43)c(Cl)c2)CC1 | – | Activity [22]: inactive; Activity [23]: 7%; Activity [24]: inactive; Activity [20]: 25%; Activity [25]: 94%; Activity [26]: 13%; Activity [27]: 92%
